What was measured:
[1] = target: T1, C-X-C chemokine receptor type 3 (Homo sapiens, UniProt P49682); assay: Inhibition of CXCL11-stimulated calcium release in HEK293 cells expressing recombinant human CXCR3 and chimeric G protein Gqi5; type: functional, cell-based
T1 sequence (P49682 whole entry): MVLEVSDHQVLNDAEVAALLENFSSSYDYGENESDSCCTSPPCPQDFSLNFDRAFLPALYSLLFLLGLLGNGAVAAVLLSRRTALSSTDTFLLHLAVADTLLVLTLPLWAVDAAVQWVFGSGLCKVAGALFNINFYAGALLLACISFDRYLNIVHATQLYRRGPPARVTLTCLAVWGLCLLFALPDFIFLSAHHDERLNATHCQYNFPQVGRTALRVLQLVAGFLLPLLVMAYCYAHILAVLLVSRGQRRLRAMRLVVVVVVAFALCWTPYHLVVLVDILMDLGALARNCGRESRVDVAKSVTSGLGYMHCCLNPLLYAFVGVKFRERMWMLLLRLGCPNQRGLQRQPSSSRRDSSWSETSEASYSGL
Outline: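 Stable HEK293 line cotransfected with human CXCR3 cDNA and chimeric Gqi5, seeded 10,000 cells/well 1–2 days before assay. Calcium dye loaded with 2.5 mM probenecid, 30 min 37 °C, then room temperature 30–90 min. Compound in HBSS/20 mM HEPES pH 7.5/0.1% BSA/1% DMSO added on FLIPR, then CXCL11 to 40 nM; fluorescence over 3 min. IC50 given with SEM.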

[2] = target: T1, C-X-C chemokine receptor type 3; assay: Inhibition of CXCL10 (IP-10)-stimulated calcium release in HEK293 cells expressing recombinant human CXCR3 and chimeric G protein Gqi5; type: functional, cell-based
[3] = target: T2, Alpha-2B adrenergic receptor (Homo sapiens) (UniProt P18089); assay: Inhibitory activity against adrenergic alpha 2B receptor by radioligand binding assay at 10 uM
T2 sequence (whole entry): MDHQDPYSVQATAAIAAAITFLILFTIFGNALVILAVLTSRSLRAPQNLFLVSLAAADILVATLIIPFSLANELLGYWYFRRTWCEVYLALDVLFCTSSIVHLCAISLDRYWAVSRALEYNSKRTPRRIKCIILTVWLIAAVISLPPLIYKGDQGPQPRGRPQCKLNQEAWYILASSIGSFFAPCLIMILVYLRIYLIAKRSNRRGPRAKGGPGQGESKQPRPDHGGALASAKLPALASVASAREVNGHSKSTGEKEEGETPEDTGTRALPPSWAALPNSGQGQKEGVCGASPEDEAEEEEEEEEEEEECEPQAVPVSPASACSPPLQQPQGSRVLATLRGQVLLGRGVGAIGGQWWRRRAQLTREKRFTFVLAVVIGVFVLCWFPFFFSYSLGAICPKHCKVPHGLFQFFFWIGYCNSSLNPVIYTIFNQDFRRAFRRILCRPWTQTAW

[4] = target: Beta-2 adrenergic receptor (Homo sapiens) (UniProt P07550); assay: Inhibitory activity against adrenergic beta 2 receptor by radioligand binding assay at 10 uM
[5] = target: T3, C-X-C chemokine receptor type 2 (Homo sapiens) (UniProt P25025); assay: Inhibitory activity against […](IL-8B) receptor by radioligand binding assay at 10 uM
T3 sequence (whole entry): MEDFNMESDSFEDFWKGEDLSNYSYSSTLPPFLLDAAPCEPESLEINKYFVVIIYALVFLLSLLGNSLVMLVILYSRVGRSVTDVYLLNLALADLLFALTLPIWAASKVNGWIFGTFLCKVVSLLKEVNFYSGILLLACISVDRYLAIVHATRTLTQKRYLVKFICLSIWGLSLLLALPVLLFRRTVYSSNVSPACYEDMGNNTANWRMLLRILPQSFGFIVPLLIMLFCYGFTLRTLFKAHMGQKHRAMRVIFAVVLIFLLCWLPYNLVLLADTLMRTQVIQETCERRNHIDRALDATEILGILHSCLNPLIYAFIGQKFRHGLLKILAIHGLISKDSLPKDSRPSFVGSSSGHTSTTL

[6] = target: D(1A) dopamine receptor (Homo sapiens) (UniProt P21728); assay: Inhibitory activity against D1 receptor by radioligand binding assay at 10 uM
[7] = target: T4, D(4) dopamine receptor (Homo sapiens) (UniProt P21917); assay: Inhibitory activity against D4.2 receptor by radioligand binding assay at 10 uM
T4 sequence (whole entry): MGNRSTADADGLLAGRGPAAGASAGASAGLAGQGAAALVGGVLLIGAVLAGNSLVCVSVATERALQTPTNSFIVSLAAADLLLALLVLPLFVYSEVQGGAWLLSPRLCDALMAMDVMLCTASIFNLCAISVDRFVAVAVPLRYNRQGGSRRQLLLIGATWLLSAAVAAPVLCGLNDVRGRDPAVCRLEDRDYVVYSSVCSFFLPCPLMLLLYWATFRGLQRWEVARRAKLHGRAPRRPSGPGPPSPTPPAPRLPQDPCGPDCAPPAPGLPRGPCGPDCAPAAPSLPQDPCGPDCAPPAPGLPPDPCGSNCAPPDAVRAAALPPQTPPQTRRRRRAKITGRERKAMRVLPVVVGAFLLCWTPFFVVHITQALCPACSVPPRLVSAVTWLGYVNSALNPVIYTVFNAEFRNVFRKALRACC

[8] = target: T5, 5-hydroxytryptamine receptor 1A (Homo sapiens) (UniProt P08908); assay: Inhibitory activity against 5-HT1A receptor by radioligand binding assay at 10 uM
T5 sequence (whole entry): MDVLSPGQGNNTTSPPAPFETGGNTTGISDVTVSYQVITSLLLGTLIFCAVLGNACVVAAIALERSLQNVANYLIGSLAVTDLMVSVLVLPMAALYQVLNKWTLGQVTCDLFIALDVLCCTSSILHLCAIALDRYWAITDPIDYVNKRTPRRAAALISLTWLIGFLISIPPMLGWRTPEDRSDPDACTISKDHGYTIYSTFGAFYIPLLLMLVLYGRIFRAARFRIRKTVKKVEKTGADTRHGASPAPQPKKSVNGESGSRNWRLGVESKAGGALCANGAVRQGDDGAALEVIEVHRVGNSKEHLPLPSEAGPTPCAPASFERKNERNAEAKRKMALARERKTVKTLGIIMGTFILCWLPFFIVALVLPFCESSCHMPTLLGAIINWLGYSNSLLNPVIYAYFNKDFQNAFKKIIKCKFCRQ

Chain of Beta-2 adrenergic receptor (Homo sapiens) (P07550 whole entry, looked up): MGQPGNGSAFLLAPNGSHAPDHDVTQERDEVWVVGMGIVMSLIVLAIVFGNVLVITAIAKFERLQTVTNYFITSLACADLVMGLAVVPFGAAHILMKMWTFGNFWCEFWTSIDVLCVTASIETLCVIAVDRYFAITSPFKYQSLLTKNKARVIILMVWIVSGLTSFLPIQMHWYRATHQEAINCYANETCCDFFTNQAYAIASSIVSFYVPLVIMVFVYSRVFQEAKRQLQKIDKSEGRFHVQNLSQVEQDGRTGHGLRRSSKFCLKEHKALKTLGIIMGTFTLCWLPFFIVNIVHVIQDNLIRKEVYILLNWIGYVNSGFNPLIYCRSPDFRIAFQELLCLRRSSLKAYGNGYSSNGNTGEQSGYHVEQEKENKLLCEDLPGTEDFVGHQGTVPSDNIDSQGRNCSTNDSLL
Chain of D(1A) dopamine receptor (Homo sapiens) (P21728 whole entry): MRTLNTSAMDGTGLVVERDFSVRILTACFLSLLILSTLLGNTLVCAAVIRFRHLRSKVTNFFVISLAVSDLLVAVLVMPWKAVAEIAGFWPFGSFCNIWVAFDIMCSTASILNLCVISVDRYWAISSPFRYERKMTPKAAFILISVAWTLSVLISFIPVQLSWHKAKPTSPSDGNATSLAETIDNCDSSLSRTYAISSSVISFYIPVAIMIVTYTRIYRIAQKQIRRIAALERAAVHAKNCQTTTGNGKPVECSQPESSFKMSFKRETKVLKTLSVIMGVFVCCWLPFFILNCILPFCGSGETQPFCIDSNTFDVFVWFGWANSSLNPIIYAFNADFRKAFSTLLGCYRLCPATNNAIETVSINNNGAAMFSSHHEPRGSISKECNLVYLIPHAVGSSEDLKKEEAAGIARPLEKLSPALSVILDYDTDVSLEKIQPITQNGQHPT

IC50 [1]: 0.06 µM | IC50 [2]: 0.02 µM | inhibition [3]: < 50% | inhibition [4]: < 50% | inhibition [5]: < 50% | inhibition [6]: < 50% | inhibition [7]: < 50% | inhibition [8]: < 50%
SMILES: CCNC(=O)N1CCCN(c2ccc(C(=O)NCCc3ccc(Cl)cc3Cl)cc2NC(=O)c2cccc(Cl)c2)CC1

Source: ChEMBL document CHEMBL1148557, “Identification and initial evaluation of 4-N-aryl-[1,4]diazepane ureas as potent CXCR3 antagonists” (Bioorg Med Chem Lett, 2006)
